The source of these data is ChEMBL document CHEMBL3414530, “Synthesis, molecular modeling, and biological evaluation of novel RAD51 inhibitors” (Eur J Med Chem, 2015).

Data set [1] deals with MDA-MB-468. In words: Cytotoxicity against human MDA-MB-468 cells assessed as growth inhibition after 4 days by XTT assay. It counts as functional, cell-based. The following applies: MDA-MB-468, 96 h. The procedure, abridged: (§1)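 Cells kept in low-glucose DMEM with 10% FBS and 1% penicillin-streptomycin, seeded in 96-well plates the day before treatment. Compound exposure lasted four days, and the XTT cell proliferation kit was read on day 6 after drug addition. Dose-response cytotoxicity was measured in triplicate sets.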

Data set [2] has as its target T1, DNA repair protein RAD51 homolog 1 (Homo sapiens) (UniProt Q06609).
T1 sequence (whole entry): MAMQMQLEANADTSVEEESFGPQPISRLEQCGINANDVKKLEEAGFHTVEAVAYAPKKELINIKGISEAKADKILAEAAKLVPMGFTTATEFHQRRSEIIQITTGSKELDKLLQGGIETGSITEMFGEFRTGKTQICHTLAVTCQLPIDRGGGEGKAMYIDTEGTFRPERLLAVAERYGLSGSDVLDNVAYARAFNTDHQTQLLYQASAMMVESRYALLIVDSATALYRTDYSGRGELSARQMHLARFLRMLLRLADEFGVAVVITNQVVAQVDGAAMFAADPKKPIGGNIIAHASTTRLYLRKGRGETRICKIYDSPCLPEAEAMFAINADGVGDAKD
Description: Inhibition of RAD51 (unknown origin) multimerization by gel filtration method. A digest of the protocol: (§2)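 Purified RAD51 (3.2 µg) preincubated with compound at 1:10 protein:compound molar ratio, 15 min at 37°C. Then 15 min in 50 mM triethanolamine-HCl pH 7.5, 0.5 mM Mg(OAc)2, 1 mM DTT, 2 mM ATP, 100 µg/ml BSA. Run on Superdex 200 PC 3.2/30 gel filtration in the same buffer. 50 µl fractions dot-blotted onto PVDF and probed with anti-RAD51 mAb 14B4.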
(SEC sorts molecules by how far they enter the pores of the column.)

Data set [3] addresses T1, DNA repair protein RAD51 homolog 1 (Homo sapiens). In words: Inhibition of RAD51 in human HeLa cells expressing DR-GFP assessed as reduction of homologous recombination frequency at 10 to 20 uM after 24 hrs by I-SceI inducible gene conversion assay. The class given is cell-based. The procedure, abridged:
(§3)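 HeLa cells stably carrying DR-GFP (puromycin 2 µg/mL selection) were transiently transfected with I-SceI vector pCBASce for 24 h to induce DSBs. They were then treated with DMSO or compound at 10 or 20 µM for another 24 h. GFP-positive percentage was measured by flow cytometry as means±SD from three independent experiments.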

Data set [4] shares this target. In words: Inhibition of RAD51 (unknown origin) multimerization at 1:10 M ratio of protein to compound after 15 mins by gel filtration method. A digest of the protocol:
as §2

Data set [5] can be described thus: Cytotoxicity against human MCF10A cells assessed as growth inhibition after 4 days by XTT assay. It counts as cell-based. Conditions: MCF-10A, 96 h. In general terms: Tetrazolium assays rely on reduction of a dye to a coloured formazan, in cell work by metabolically active cells.
Data set [6] deals with MCF7. Description: Cytotoxicity against human MCF7 cells assessed as growth inhibition after 4 days by XTT assay. Conditions: MCF7, 96 h. The class given is functional, cell-based. A digest of the protocol:
as §1

Data set [7] has as its system MDA-MB-435. Description: Cytotoxicity against human MDA-MB-435 cells assessed as growth inhibition after 4 days by XTT assay. It counts as functional, cell-based. The following applies: MDA-MB-435, 96 h. The procedure, abridged:
as §1

The test system of data set [8] is T47D. Description: Cytotoxicity against human T47D cells assessed as growth inhibition after 4 days by XTT assay. The class given is functional, cell-based. Conditions: 96 h.
For data set [9], the system named is MDA-MB-361. Description: Cytotoxicity against human MDA-MB-361 cells assessed as growth inhibition after 4 days by XTT assay. It counts as functional, cell-based. Conditions: MDA-MB-361, 96 h. The procedure, abridged:
as §1

Data set [10] has as its system U2OS. Description: Cytotoxicity against human U2OS cells assessed as growth inhibition after 4 days by XTT assay. Conditions: 96 h. The class given is functional, cell-based. The procedure, abridged:
as §1

The test system of data set [11] is HeLa. In words: Cytotoxicity against human HeLa cells assessed as growth inhibition after 4 days by XTT assay. It counts as functional, cell-based. Conditions: 96 h.
For data set [12], the system named is MDA-MB-231. In words: Cytotoxicity against human MDA-MB-231 cells assessed as growth inhibition after 4 days by XTT assay. The following applies: MDA-MB-231, 96 h. It counts as functional, cell-based. The procedure, abridged: as §1
Data set [13] is described as follows: Selectivity ratio of IC50 for human MCF10A cells to IC50 for human T47D cells. It counts as ADME, cell-based, MCF-10A. Conditions: MCF10A cells versus T47D cells.
Data set [14] has as its system K562. Description: Cytotoxicity against human K562 cells assessed as growth inhibition after 4 days by XTT assay. It counts as functional, cell-based. The following applies: K562, 96 h.
Data set [15] relates to T98G. Description: Cytotoxicity against human T98G cells assessed as growth inhibition after 4 days by XTT assay. The class given is functional, cell-based. Conditions: 96 h. The procedure, abridged: as §1
Data set [16] in a line: Selectivity ratio of IC50 for human MCF10A cells to IC50 for human T98G cells. It counts as ADME, cell-based, MCF-10A. Conditions: MCF10A cells versus T98G cells.
In data set [17] the target is T1, DNA repair protein RAD51 homolog 1 (Homo sapiens). Description: Inhibition of RAD51 in human HeLa cells expressing DR-GFP assessed as reduction of homologous recombination frequency after 24 hrs by I-SceI inducible gene conversion assay. It counts as cell-based. The procedure, abridged:
as §3

Data set [18] can be described thus: Cytotoxicity against human Hs578T cells assessed as growth inhibition after 4 days by XTT assay. The class given is functional, cell-based. The following applies: Hs-578T, 96 h. The procedure, abridged:
as §1

Usually pIC50 stands for −log10 of the IC50, conventionally taken in molar units.

Each structure is given as a SMILES string. pIC50: −log10 of the molar value. Calls of active or inactive are those of the source. The calls are words filed in the database; no cut-off is given here.

Regarding `O=S(=O)(Cc1ccccc1)N1CCc2ccccc2[C@@H]1c1c[nH]c2ccccc12`, the pIC50 in [1] was 4.93.

With `O=S(=O)(Cc1cccc(F)c1)N1CCc2ccccc2[C@H]1c1c[nH]c2ccccc12`, the pIC50 in data set [1] was 4.76. Still for that read-out and setting: next, `O=S(=O)(Cc1ccccc1C(F)(F)F)N1CCc2ccccc2[C@H]1c1c[nH]c2ccccc12`: 4.78; `O=S(=O)(Cc1ccc(F)cc1)N1CCc2ccccc2[C@@H]1c1c[nH]c2ccccc12`: 4.95. `O=S(=O)(Cc1ccccc1)N1Cc2ccccc2[C@H]1c1c[nH]c2ccccc12`: in data set [1], the pIC50 is < 4.92. Take `O=S(=O)(Cc1ccccc1)N1C=Cc2ccccc2C1c1c[nH]c2ccccc12` (racemic): the inhibition result in data set [2] and in [3] was “Active” in each case. For the same compound, in [1], the pIC50 is 4.83.

For `COc1cc2c(C3c4ccccc4C=CN3S(=O)(=O)Cc3ccccc3)c[nH]c2cn1` (racemic), in data set [1], the pIC50 is 4.90. With `O=S(=O)(Cc1ccccc1)N1CCc2ccccc2[C@H]1c1n[nH]c2ccccc12`, the pIC50 in data set [1] was 4.84. As to `O=S(=O)(Cc1ccccc1)N1Cc2ccccc2[C@@H]1c1c[nH]c2ccccc12`, in [4], the inhibition entry was “Active”. Besides, the pIC50 is < 4.52 in [5]; 5.51 in data set [6]; 5.40 in data set [7]; 5.20 in [8]; 5.35 in [9]; 5.33 in data set [10]. Besides, the pIC50 was 5.44 in [11]; 5.46 in data set [12]; 5.44 in [14]; 5.02 in data set [15]; 5.31 in data set [18]. The selectivity ratio in [13] was > 4.8; in data set [16], > 3.2. In addition, the inhibition entry in data set [17] is “Dose-dependent effect”. As to `O=S(=O)(Cc1cccc(C(F)(F)F)c1)N1CCc2ccccc2[C@H]1c1c[nH]c2ccccc12`, the pIC50 in data set [1] was 4.65. The same measure, in the same setting: the value for `O=S(=O)(Cc1cccc(C(F)(F)F)c1)N1CCc2ccccc2[C@@H]1c1c[nH]c2ccccc12` was 4.95; that for `O=S(=O)(Cc1ccccc1C(F)(F)F)N1CCc2ccccc2[C@@H]1c1c[nH]c2ccccc12` was 4.83. The same measure, in the same setting: next, `O=S(=O)(Cc1ccccc1)N1C=Cc2ccccc2C1c1c[nH]c2ncccc12` (racemic): 5.21; `O=S(=O)(Cc1ccccc1F)N1CCc2ccccc2[C@@H]1c1c[nH]c2ccccc12`: 4.90. On the same count and under the same terms, the value for `O=S(=O)(Cc1ccc(C(F)(F)F)cc1)N1CCc2ccccc2[C@H]1c1c[nH]c2ccccc12` was 4.68. For the compound `O=S(=O)(Cc1ccc(C(F)(F)F)cc1)N1CCc2ccccc2[C@@H]1c1c[nH]c2ccccc12`, the pIC50 in data set [1] is 4.87. The same measure, in the same setting: the value for `O=S(=O)(Cc1ccc(F)cc1)N1CCc2ccccc2[C@H]1c1c[nH]c2ccccc12` was 4.59; that for `Nc1ncc([C@@H]2c3ccccc3CCN2S(=O)(=O)Cc2ccccc2)s1` was < 4.60. On the same count and under the same terms, next, `O=S(=O)(Cc1ccccc1F)N1CCc2ccccc2[C@H]1c1c[nH]c2ccccc12`: 4.72; `O=S(=O)(Cc1ccccc1)N1CC=Cc2ccccc2[C@H]1c1c[nH]c2ccccc12`: < 4.30. On to `O=S(=O)(Cc1ccccc1)N1CCc2ccccc2[C@@H]1c1n[nH]c2ccccc12`, for which the pIC50 in [1] was 5.02. For the compound `COc1nccc2c(C3c4ccccc4C=CN3S(=O)(=O)Cc3ccccc3)c[nH]c12` (racemic), the pIC50 in data set [1] was 5.20. The same measure, in the same setting: next, `O=S(=O)(Cc1ccccc1)N1CC=Cc2ccccc2[C@@H]1c1c[nH]c2ccccc12`: 4.83; `O=S(=O)(Cc1ccccc1)N1CCc2ccccc2[C@H]1c1c[nH]c2ccccc12`: 4.88; `O=S(=O)(Cc1cccc(F)c1)N1CCc2ccccc2[C@@H]1c1c[nH]c2ccccc12`: 4.85.
